Calls of active or inactive are those of the source. The calls are words filed in the database; no cut-off is given here.

In data set [1] the test system is Mus musculus. In words: Anticonvulsant activity in ip dosed mouse assessed as protection against maximal electroshock-induced seizures. The format is functional.
Data set [2] concerns Mus musculus. As to the kind of experiment: Hepatotoxicity in mouse assessed as effect on alkaline phosphatase level at 30 mg/kg/day, po dosed for 2 weeks relative to control. The conditions noted are these: in vivo, 336 h. On the set-up: route oral. The format is toxicity, organism-based. In a few lines:
(§1)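 Serum SGOT, SGPT, alkaline phosphatase, total albumin and total protein were measured in treated mice against controls (n = 6). Data were analysed by ANOVA followed by Student's t test.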

Data set [3] deals with Mus musculus. As to the kind of experiment: Increase in GABA level in mouse brain at 30 mg/kg, po dosed for 7 days by spectrophotometry relative to control. The format is functional.
In data set [4] the test system is Mus musculus. As to the kind of experiment: Neuroprotective activity in acrylamide-intoxicated mouse assessed as reduction in brain malonaldehyde level at 50 mg/kg, ip dosed 3 days/week for 3 weeks administered 10 mins before acrylamide challenge by TBARS detection assay. It is filed as functional, organism-based. Details: dose 50 mg/kg. In a few lines: (§2)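 Mice were given acrylamide to induce brain degeneration, with compound administered 10 min before the acrylamide. Brain MDA (lipid peroxidation) and LDH activity were measured against controls. Values are mean ± SEM of six animals, compared with Student's t test.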

The subject of data set [5] is Mus musculus. In words: Anticonvulsant activity in ip dosed mouse assessed as compound concentration causing protection against subcutaneous pentylenetetrazol-induced seizures in half or more test animals after 4 hrs. The format is functional. The conditions noted are these: read-out: MED. In a few lines: (§3)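 Albino mice of either sex (25-30 g), housed under standard conditions with free access to pellet diet and water. Compounds given at 30, 100 and 300 mg/kg (n = 6). MES and scPTZ seizures were read at 0.5 h and 4 h. The value recorded is the minimum dose protecting half or more of the mice; 300 mg/kg is the maximum dose.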

Data set [6] relates to Mus musculus. As to the kind of experiment: Anticonvulsant activity in ip mouse assessed as protection against subcutaneous pentylenetetrazol-induced seizures. It is filed as functional. In a few lines:
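This is the Phase II quantitation in albino mice of either sex (25-30 g). […] TD50 came from the rotarod test, read 30 min after dosing. The protective index is TD50/ED50.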

In data set [7] the test system is Mus musculus. In words: Hepatotoxicity in mouse assessed as effect on SGPT level at 30 mg/kg/day, po dosed for 2 weeks relative to control. On the set-up: route oral. The format is toxicity, organism-based. The conditions noted are these: in vivo, 336 h. In a few lines: as §1
Data set [8] deals with Mus musculus. In words: Hepatotoxicity in mouse assessed as effect on SGOT level at 30 mg/kg, po after 2 weeks relative to control. The conditions noted are these: in vivo, 336 h. The format is toxicity, organism-based. Details: dose 30 mg/kg, route oral. In a few lines: as §1
Data set [9] relates to Mus musculus. In words: Neurotoxicity in mouse assessed as minimal motor impairment at 300 mg/kg, ip after 0.5 hrs by rotarod test. It is filed as toxicity, organism-based. Details: dose 300 mg/kg, route intraperitoneal. The conditions noted are these: in vivo. In a few lines: (§4)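 Albino mice of either sex (25-30 g) received 30, 100 or 300 mg/kg (n = 6). Neurological deficit was assessed on the rotarod at 0.5 h and 4 h. The value recorded is the minimum dose producing neurotoxicity in half or more of the mice; 300 mg/kg is the maximum dose.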

Data set [10] has as its system Mus musculus. As to the kind of experiment: Anticonvulsant activity in ip dosed mouse assessed as compound concentration causing protection against maximal electroshock-induced seizures in half or more test animals after 0.5 hrs. The conditions noted are these: read-out: MED. It is filed as functional. In a few lines:
as §3

Data set [11] is described as follows: Neurotoxicity in ip dosed mouse after 30 mins by rotarod test. It is filed as toxicity, organism-based. The conditions noted are these: in vivo.
Data set [12] deals with Mus musculus. In words: Hepatotoxicity in mouse assessed as effect on total albumin level at 30 mg/kg/day, po dosed for 2 weeks relative to control. The format is toxicity, organism-based. The conditions noted are these: in vivo, 336 h. Details: route oral. In a few lines: as §1
For data set [13], the system named is Mus musculus. As to the kind of experiment: Neuroprotective activity in acrylamide-intoxicated mouse assessed as reduction in brain LDH level at 50 mg/kg, ip dosed 3 days/week for 3 weeks administered 10 mins before acrylamide challenge by spectrophotometry. The format is functional, organism-based. On the set-up: dose 50 mg/kg. In a few lines: as §2
The subject of data set [14] is Mus musculus. In words: CNS depressant activity in mouse assessed as immobility time at 100 mg/kg, ip measured 60 mins post dose by porsolt's swimming pool test. The format is organism-based. Details: dose 100 mg/kg, route intraperitoneal. The conditions noted are these: in vivo, 1 h. In a few lines: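 Behavioral depression was measured by Porsolt's swim test in albino mice of either sex. Immobility time (s) was recorded 24 h before as the control and again 60 min after treatment. Values are mean ± SEM of six mice, compared with Student's t test.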

The subject of data set [15] is Mus musculus. In words: Anticonvulsant activity in ip dosed mouse assessed as compound concentration causing protection against maximal electroshock-induced seizures in half or more test animals after 4 hrs. It is filed as functional. The conditions noted are these: read-out: MED. In a few lines: as §3
Data set [16] has as its system Mus musculus. In words: Hepatotoxicity in mouse assessed as effect on total protein level at 30 mg/kg/day, po dosed for 2 weeks relative to control. It is filed as toxicity, organism-based. Details: route oral. The conditions noted are these: in vivo, 336 h. In a few lines:
as §1

The test system of data set [17] is Mus musculus. As to the kind of experiment: Anticonvulsant activity in ip dosed mouse assessed as compound concentration causing protection against subcutaneous pentylenetetrazol-induced seizures in half or more test animals after 0.5 hrs. The conditions noted are these: read-out: MED. It is filed as functional. In a few lines:
as §3

Data set [18] has as its system Mus musculus. As to the kind of experiment: Protective index, ratio of TD50 for mouse to ED50 for anticonvulsant activity in mouse by subcutaneous pentylenetetrazol-induced seizure test. The format is functional.
In data set [19] the test system is Mus musculus. As to the kind of experiment: Hepatotoxicity in mouse assessed as morphological changes in hepatic parenchyma at 30 mg/kg/day, po dosed for 2 weeks by Harris haematoxylin-eosin staining based […] microscopic analysis relative to control. The conditions noted are these: in vivo, 336 h. It is filed as toxicity, organism-based. Details: route oral.

The test system of data set [20] is Mus musculus. In words: Hepatotoxicity in mouse assessed as hepatic inflammation at 30 mg/kg/day, po dosed for 2 weeks by Harris haematoxylin-eosin staining based […] microscopic analysis relative to control. On the set-up: route oral. The format is toxicity, organism-based. The conditions noted are these: in vivo, 336 h.
Data set [21] deals with Mus musculus. In words: Neurotoxicity in mouse assessed as minimal motor impairment at 300 mg/kg, ip after 4 hrs by rotarod test. The format is toxicity, organism-based. On the set-up: dose 300 mg/kg, route intraperitoneal. The conditions noted are these: in vivo. In a few lines:
as §4

Data set [22] is filed under the species Mus musculus. In words: Protective index, ratio of TD50 for mouse to ED50 for anticonvulsant activity in mouse by maximal electroshock-seizure test. The format is functional.
Data set [23] concerns Mus musculus. In words: Hepatotoxicity in mouse assessed as hepatocytes degeneration at 30 mg/kg/day, po dosed for 2 weeks by Harris haematoxylin-eosin staining based […] microscopic analysis relative to control. The format is toxicity, organism-based, Hepatocyte. On the set-up: route oral. The conditions noted are these: 336 h.
In data set [24] the test system is Mus musculus. As to the kind of experiment: Hepatotoxicity in mouse assessed as liver necrosis at 30 mg/kg/day, po dosed for 2 weeks by Harris haematoxylin-eosin staining based […] microscopic analysis relative to control. Details: route oral. The conditions noted are these: in vivo, 336 h. It is filed as toxicity, organism-based.

With `COc1ccc2nc(NC(=O)CCC(=O)c3ccccc3)sc2c1`, the results for the ED50 in the data set on Mus musculus [1] and in the data set with Mus musculus [6] were 41 mg/kg and 85.2 mg/kg, respectively. In addition, the Activity result in the data set on Mus musculus [2], in the data set with Mus musculus [7], in the data set with Mus musculus [8], in the data set on Mus musculus [9], in the data set on Mus musculus [12] and with Mus musculus [16] was “Non-toxic” throughout. Moreover, the Activity entry in the data set on Mus musculus [19], in the data set with Mus musculus [20], in the data set on Mus musculus [21], in the data set on Mus musculus [23] and in the data set with Mus musculus [24] was “Non-toxic” throughout. Also, the “fold change (FC)” value with Mus musculus [3] was 1.8. The result in the data set with Mus musculus [4] and in the data set with Mus musculus [13] was Active. The minimal effective dose in the data set with Mus musculus [5] came to 100 mg/kg; in the data set on Mus musculus [10], 30 mg/kg; with Mus musculus [15] it was 30 mg/kg; with Mus musculus [17], 100 mg/kg. Moreover, the TD50 at 0.5 h in data set [11] is 348 mg/kg. For the same molecule, the Time with Mus musculus [14] is 135.6 s. The “Ratio TD50/ED50” value in the data set with Mus musculus [18] came to 4; in the data set filed under Mus musculus [22], 8.4.

For the origin of these results see ChEMBL document CHEMBL2150955, “Design, synthesis and evaluation of N-(substituted benzothiazol-2-yl)amides as anticonvulsant and neuroprotective” (Eur J Med Chem, 2012).
